Test results as given in ChEMBL document CHEMBL1128248, “C-9 and N-substituted analogs of cis-(3aR)-(-)-2,3,3a,4,5,9b-hexahydro-3- propyl-1H-benz[e]indole-9-carboxamide: 5-HT1A receptor agonists with various degrees of metabolic stability” (J Med Chem, 1995).
Activity calls are given as the source filed them. The rule behind the calls is not given here.

Legend:
[1] = molecular target: T1, 5-hydroxytryptamine receptor 1A (Rattus norvegicus, UniProt P19327); test: In vitro displacement of radioactively labeled ligand [3H]8-OH-DPAT from 5-hydroxytryptamine 1A receptor site in CHO cells; format: cell-based
T1 sequence (P19327 whole entry): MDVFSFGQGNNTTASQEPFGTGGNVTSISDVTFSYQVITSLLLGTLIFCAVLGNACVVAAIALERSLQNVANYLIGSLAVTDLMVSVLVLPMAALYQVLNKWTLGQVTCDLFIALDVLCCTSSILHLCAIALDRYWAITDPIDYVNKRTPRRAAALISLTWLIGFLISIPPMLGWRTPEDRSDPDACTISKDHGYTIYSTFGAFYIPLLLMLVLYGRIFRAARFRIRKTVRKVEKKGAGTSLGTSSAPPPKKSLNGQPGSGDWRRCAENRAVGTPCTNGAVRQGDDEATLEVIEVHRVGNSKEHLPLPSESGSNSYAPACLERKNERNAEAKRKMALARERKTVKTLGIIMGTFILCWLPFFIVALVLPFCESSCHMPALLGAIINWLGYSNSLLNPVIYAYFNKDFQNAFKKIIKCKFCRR

D(2) dopamine receptor = D(2) dopamine receptor (Rattus norvegicus, UniProt P61169); test: Displacement of [3H]U-86170 from Dopamine receptor D2
D(2) dopamine receptor, sequence (P61169 whole entry): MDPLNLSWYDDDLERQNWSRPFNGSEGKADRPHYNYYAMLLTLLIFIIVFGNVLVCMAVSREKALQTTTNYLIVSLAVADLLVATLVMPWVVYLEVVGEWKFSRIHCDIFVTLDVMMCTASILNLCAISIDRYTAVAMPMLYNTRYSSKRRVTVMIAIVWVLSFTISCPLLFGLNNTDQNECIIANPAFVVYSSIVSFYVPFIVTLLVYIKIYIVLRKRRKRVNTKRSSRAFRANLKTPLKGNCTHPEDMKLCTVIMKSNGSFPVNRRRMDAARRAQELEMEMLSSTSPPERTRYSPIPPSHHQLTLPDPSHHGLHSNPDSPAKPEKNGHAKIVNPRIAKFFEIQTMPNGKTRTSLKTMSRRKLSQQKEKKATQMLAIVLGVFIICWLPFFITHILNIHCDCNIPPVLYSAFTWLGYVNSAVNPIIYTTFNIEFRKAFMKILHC
How it was run: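 Competition binding at cloned D2 receptors expressed in CHO-K1 cells, using the agonist [3H]U86170 (62 Ci/mmol, 2 nM) against 11 dilutions of test compound. IC50 was fitted to a one-site model by nonlinear least squares. Ki was obtained with the Cheng–Prusoff equation.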

Rattus norvegicus [2] = organism: Rattus norvegicus; test: (§1) In vitro metabolic stability of the test compound was evaluated after incubation in the presence of freshly isolated rat hepatocytes; format: functional, Hepatocyte; set-up: reference not given here
How it was run: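 Rat hepatocytes were isolated by modified collagenase perfusion and incubated as suspensions (5 million cells/mL) with each compound at three concentrations. Parent loss was followed by HPLC. Initial rates gave apparent Vmax and Km by direct linear plot, with CLint = Vmax/Km. Stability is expressed relative to a reference compound incubated at the same time.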

Rattus norvegicus [3] = test: postsynaptic effects was assessed by the increase in the locomotor activity (reversal of reserpine induced hypokinesia) during a 30 min period after subcutaneous administration using photocell motility meters at the dose of 0.8(micr oM/kg); format: ADME, organism-based; conditions: in vivo, sc, 0.5 h
How it was run: (§2)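 Reserpine 5 mg/kg sc was given 18 h before testing to male Sprague–Dawley rats. Test drug was given sc in the neck, and rats were placed singly in photocell motility meters. Accumulated counts were recorded over 30 min (mean, n = 4), with gross behaviour observed throughout. Student's t test was applied.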

Rattus norvegicus [4] = test: (§3) 5-HTP accumulation in limbic system was determined in vivo; format: functional
How it was run: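 Male Sprague–Dawley rats (200–300 g), pretreated with reserpine 5 mg/kg sc 18 h before. Test drug given sc. 5-HTP measured in limbic brain tissue by HPLC with electrochemical detection. Dose–response curves were built from four to six dose levels (n = 4) for each substance and brain area. ED50 reported in μmol/kg sc.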

Rattus norvegicus [5] = test: in vivo effects on DA (dopamine) synthesis in cortex was reported after subcutaneous administration to reserpinized rats; inactive at a dose of 2.1; format: functional, organism-based
Rattus norvegicus [6] = test: In vivo effects on DA (dopamine) synthesis in corps striatum was reported after subcutaneous administration to reserpinized rats; inactive at a dose of 2.1; format: functional, organism-based
Rattus norvegicus [7] = test: In vivo effects on DA (dopamine) synthesis in corps striatum was reported after subcutaneous administration to reserpinized rats; inactive at a dose of 50; format: functional, organism-based
How it was run: (§4)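 Male Sprague–Dawley rats (200–300 g) given reserpine 5 mg/kg sc 18 h before; compounds sc in neck region, 5 mL/kg. DOPA accumulation in striatum or cortex measured by HPLC with electrochemical detection.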

Rattus norvegicus [8] = test: in vivo effects on DA (dopamine) synthesis in cortex was reported after subcutaneous administration to reserpinized rats; inactive at a dose of 50; format: functional, organism-based; how it was run: as §4
Rattus norvegicus [9] = test: postsynaptic effects was assessed by the increase in the locomotor activity (reversal of reserpine induced hypokinesia) during a 30 min period after subcutaneous administration using photocell motility meters at the dose of 10(micro M/kg); format: ADME, organism-based; conditions: in vivo, sc, 0.5 h
How it was run: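 Male Sprague–Dawley rats got reserpine 5 mg/kg sc in the neck 18 h before testing. Compound was given sc in the neck (5 mL/kg), and rats were placed singly in photocell motility meters. Accumulated counts were recorded over 30 min, mean ± SEM, n = 4, with Student's t test against reserpinized controls. Testing ran 9 a.m.–1 p.m.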

Rattus norvegicus [10] = organism: Rattus norvegicus; test: as §1; format: ADME, Hepatocyte
How it was run: (§5)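 Rat hepatocytes were prepared by a modified collagenase perfusion method. Each compound was incubated at three concentrations in suspension at 5 million cells/mL. Initial rates were analysed by direct linear plot to give apparent Vmax and Km, and CLint = Vmax/Km. Rates were measured by HPLC and expressed relative to a reference compound incubated at the same time.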

Rattus norvegicus [11] = test: as §3; format: functional; remark: listed apart in the source
How it was run: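 Male Sprague–Dawley rats (200–300 g) pretreated with reserpine 5 mg/kg sc 18 h beforehand; test drug given sc in neck, 5 mL/kg, neutral pH. 5-HTP in limbic system measured by HPLC with electrochemical detection.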

Rattus norvegicus [12] = test: in vivo effects on DA (dopamine) synthesis in cortex was reported after subcutaneous administration to reserpinized rats; format: functional, organism-based
Rattus norvegicus [13] = test: postsynaptic effects was assessed by the increase in the locomotor activity (reversal of reserpine induced hypokinesia) during a 30 min period after subcutaneous administration using photocell motility meters at the dose of 0.2 (mic roM/kg); format: functional; how it was run: as §2
Rattus norvegicus [14] = test: In vivo effects on DA (dopamine) synthesis in corps striatum was reported after subcutaneous administration to reserpinized rats; I = inactive at highest dose 45 umol/kg; format: functional, organism-based
Rattus norvegicus [15] = test: postsynaptic effect was assessed by the increase in the locomotor activity (reversal of reserpine induced hypokinesia) during a 30 min period after subcutaneous administration using photocell motility meters at the dose of 3.1 uM/kg; format: ADME, organism-based; conditions: in vivo, sc, 0.5 h; how it was run: as §2
Rattus norvegicus [16] = test: in vivo effects on DA (dopamine) synthesis in cortex was reported after subcutaneous administration to reserpinized rats; inactive at a dose of 3.1; format: functional, organism-based
Rattus norvegicus [17] = test: In vivo effects on DA (dopamine) synthesis in corps striatum was reported after subcutaneous administration to reserpinized rats; inactive at a dose of 3.1; format: functional, organism-based
Rattus norvegicus [18] = test: postsynaptic effects was assessed by the increase in the locomotor activity (reversal of reserpine induced hypokinesia) during a 30 min period after subcutaneous administration using photocell motility meters at the dose of 3.1(micr oM/kg); format: ADME, organism-based; conditions: in vivo, sc, 0.5 h; how it was run: as §2
Rattus norvegicus [19] = test: postsynaptic effects was assessed by the increase in the locomotor activity (reversal of reserpine induced hypokinesia) during a 30 min period after subcutaneous administration using photocell motility meters at the dose of 50(micro M/kg); format: ADME, organism-based; conditions: in vivo, sc, 0.5 h; how it was run: as §2
Rattus norvegicus [20] = organism: Rattus norvegicus; test: In vitro metabolic stability of the test compound was evaluated after incubation in the presence of freshly isolated rat hepatocytes; Metabolic stability NT = not tested; format: functional, Hepatocyte; how it was run: as §5
Rattus norvegicus [21] = test: postsynaptic effects was assessed by the increase in the locomotor activity (reversal of reserpine induced hypokinesia) during a 30 min period after subcutaneous administration using photocell motility meters at the dose of 12.5(mic roM/kg); format: ADME, organism-based; conditions: in vivo, sc, 0.5 h; how it was run: as §2

| Structure (SMILES) | Ki [1] [µM] | Ki (D(2) dopamine receptor) [µM] | Metabolic stability (Rattus norvegicus [2]) | other results |
| --- | --- | --- | --- | --- |
| CCCN1CC[C@H]2c3c(cccc3C(C)=O)CC[C@H]21 | 0.0004 | 0.091 | 0.13 | Locomotor activity (Rattus norvegicus [3]): 115; ED50 (Rattus norvegicus [4]): 0.0125 µmol/kg; ED50 (Rattus norvegicus [5]): inactive; ED50 (Rattus norvegicus [6]): inactive |
| C=CCCN1CC[C@H]2c3c(cccc3C(N)=O)CC[C@H]21 | 0.082 | > 1 | 0.33 | – |
| C#CCN1CC[C@H]2c3c(cccc3C(N)=O)CC[C@H]21 | 0.048 | > 1 | 0.37 | – |
| C=CCN1CC[C@H]2c3c(Br)cccc3CC[C@H]21 | 0.001 | 0.0032 | – | – |
| NC(=O)c1cccc2c1[C@@H]1CCN(CCCF)[C@@H]1CC2 | 0.0039 | > 1 | 0.68 | – |
| CCCNC(=O)c1cccc2c1[C@@H]1CCN(CCC)[C@@H]1CC2 | 0.052 | > 1 | – | ED50 (Rattus norvegicus [7]): inactive; ED50 (Rattus norvegicus [8]): inactive; Locomotor activity (Rattus norvegicus [9]): 58; ED50 (Rattus norvegicus [4]): 4 µmol/kg |
| ClCCCN1CC[C@H]2c3c(Br)cccc3CC[C@H]21 | 0.012 | 0.073 | – | – |
| CCN1CC[C@H]2c3c(Br)cccc3CC[C@H]21 | 0.011 | 0.034 | – | – |
| CCCN(CCC)C1CCc2cccc(O)c2C1 (stereo not given) [8-OH-DPAT] | – | 0.086 | – | Metabolic stability (Rattus norvegicus [10]): 0.16; ED50 (Rattus norvegicus [11]): 0.052 µmol/kg; ED50 (Rattus norvegicus [12]): inactive; Locomotor activity (Rattus norvegicus [13]): 66; ED50 (Rattus norvegicus [14]): inactive |
| CCCN(CCC)C(=O)c1cccc2c1[C@@H]1CCN(CCC)[C@@H]1CC2 | 0.434 | > 1 | – | – |
| CCCN1CC[C@H]2c3c(cccc3C(=O)C(C)C)CC[C@H]21 | 0.0012 | 0.062 | 0.8 | Locomotor activity (Rattus norvegicus [15]): 450; ED50 (Rattus norvegicus [4]): 0.025 µmol/kg; ED50 (Rattus norvegicus [16]): inactive; ED50 (Rattus norvegicus [17]): inactive |
| CCCC(=O)c1cccc2c1[C@@H]1CCN(CCC)[C@@H]1CC2 | 0.0007 | 0.022 | 0.05 | Locomotor activity (Rattus norvegicus [18]): 631; ED50 (Rattus norvegicus [4]): 0.26 µmol/kg; ED50 (Rattus norvegicus [16]): inactive; ED50 (Rattus norvegicus [17]): inactive |
| C=CCNC(=O)c1cccc2c1[C@@H]1CCN(CCC)[C@@H]1CC2 | 0.0022 | > 1 | 0.4 | ED50 (Rattus norvegicus [7]): inactive; ED50 (Rattus norvegicus [11]): 0.8 µmol/kg; ED50 (Rattus norvegicus [8]): inactive; Locomotor activity (Rattus norvegicus [19]): 82 |
| CC(C)=CCN1CC[C@H]2c3c(cccc3C(N)=O)CC[C@H]21 | 0.271 | > 1 | – | Metabolic stability (Rattus norvegicus [20]): 0 |
| CCCCN1CC[C@H]2c3c(cccc3C(N)=O)CC[C@H]21 | 0.083 | > 1 | 0.3 | – |
| CCCN1CC[C@H]2c3c(cccc3C(=O)NCc3ccccc3)CC[C@H]21 | 0.022 | > 1 | 0.16 | ED50 (Rattus norvegicus [7]): inactive; ED50 (Rattus norvegicus [11]): 7 µmol/kg; ED50 (Rattus norvegicus [8]): inactive; Locomotor activity (Rattus norvegicus [21]): 41 |
